Source: ChEMBL document CHEMBL3612064, “Oxidative Reactivities of 2-Furylquinolines: Ubiquitous Scaffolds in Common High-Throughput Screening Libraries” (J Med Chem, 2015)
pIC50: −log10 of the molar value. Where “and” joins values, the source holds several entries; their conditions need not be identical. Identical values can stand only once. Each block holds one molecule with its values, some of them ahead of it. Calls of active or inactive are those of the source. No cut-off for these calls is given here.

Experiments:
[1] = Stability in DMSO solution assessed as parent compound remaining at 10 mM incubated for 38 days exposed to laboratory air by HPLC method
[2] = target: T1, DNA dC->dU-editing enzyme APOBEC-3G (Homo sapiens, UniProt Q9HC16); assay: Inhibition of APOBEC3G (unknown origin) assessed as remaining enzyme activity at 200 uM incubated for 3 days using ssDNA oligomer 5'-6-FAM-AAA-TAT-TCC-CTA-ATA-GAT-AAT-GTG-A-TAMRA-3' by fluorescence-based deamination assay
Summary of the method: (§1)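 A DMSO stock of the compound was aged in a closed microcentrifuge tube at 20-22 °C on the bench. The same stock was re-tested against recombinant A3G in dose response up to 200 μM at days 3, 21, 38 and 72. The assay was the fluorescence-based C-to-U deamination assay on a 6-FAM/TAMRA ssDNA oligo, with uracil DNA glycosylase in the read-out. Triplicates, mean ± SD.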

[3] = Toxicity against HEK293T cells assessed as cell viability at 50 uM incubated for 5 days; assay type: cell-based, HEK-293T; settings: human, read-out: Activity
[4] = target: T1, DNA dC->dU-editing enzyme APOBEC-3G; assay: Inhibition of APOBEC3G (unknown origin) up to 200 uM using ssDNA oligomer 5'-6-FAM-AAA-TAT-TCC-CTA-ATA-GAT-AAT-GTG-A-TAMRA-3' by fluorescence-based deamination assay
Summary of the method: (§2)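 Recombinant A3G was expressed and purified. A freshly prepared DMSO stock (day 0) was tested in dose response up to 200 μM. The read-out was the fluorescence-based ssDNA C-to-U deamination assay with a 5'-6-FAM/3'-TAMRA oligo, detected after uracil DNA glycosylase processing. Performed in triplicate, mean ± SD.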

[5] = target: T1, DNA dC->dU-editing enzyme APOBEC-3G; assay: Inhibition of APOBEC3G (unknown origin) fluorescence-based ssDNA C-to-U deaminase assay
[6] = Drug metabolism assessed as oxidative compound decompostion after irradiation with visible light under oxygen-saturated environment using [18]O2 in presence of rose bengal photosensitizer using by LC/MS method; assay type: physicochemical
[7] = target: DNA dC->dU-editing enzyme APOBEC-3A (Homo sapiens, UniProt P31941); assay: Inhibition of APOBEC3A (unknown origin) by fluorescence-based ssDNA C-to-U deaminase assay
Summary of the method: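 Recombinant purified A3A was tested in dose-response up to 200 μM, with compound from DMSO stock. C-to-U deamination was read by fluorescence from the 6-FAM/TAMRA-labelled probe in a coupled uracil DNA glycosylase step, and IC50 was taken from the dose-response curve.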

[8] = target: T1, DNA dC->dU-editing enzyme APOBEC-3G; assay: Inhibition of APOBEC3G (unknown origin) up to 200 uM incubated for 3 to 72 days using ssDNA oligomer 5'-6-FAM-AAA-TAT-TCC-CTA-ATA-GAT-AAT-GTG-A-TAMRA-3' by fluorescence-based deamination assay; settings: TDE = time-dependent effect
Summary of the method: as §1

[9] = target: T1, DNA dC->dU-editing enzyme APOBEC-3G; assay: Inhibition of APOBEC3G (unknown origin) assessed as remaining enzyme activity at 200 uM incubated for […] using ssDNA oligomer 5'-6-FAM-AAA-TAT-TCC-CTA-ATA-GAT-AAT-GTG-A-TAMRA-3' by fluorescence-based deamination assay
[10] = target: T1, DNA dC->dU-editing enzyme APOBEC-3G; assay: Inhibition of APOBEC3G (unknown origin) assessed as remaining enzyme activity at 200 uM incubated for 21 days using ssDNA oligomer 5'-6-FAM-AAA-TAT-TCC-CTA-ATA-GAT-AAT-GTG-A-TAMRA-3' by fluorescence-based deamination assay
Summary of the method: as §1

[11] = target: T1, DNA dC->dU-editing enzyme APOBEC-3G; assay: Inhibition of APOBEC3G (unknown origin) assessed as remaining enzyme activity at 200 uM incubated for 38 days using ssDNA oligomer 5'-6-FAM-AAA-TAT-TCC-CTA-ATA-GAT-AAT-GTG-A-TAMRA-3' by fluorescence-based deamination assay
Summary of the method: as §1

[12] = target: T1, DNA dC->dU-editing enzyme APOBEC-3G; assay: Inhibition of APOBEC3G (unknown origin) assessed as remaining enzyme activity at 200 uM using ssDNA oligomer 5'-6-FAM-AAA-TAT-TCC-CTA-ATA-GAT-AAT-GTG-A-TAMRA-3' by fluorescence-based deamination assay
Summary of the method: as §2

[13] = Drug metabolism assessed as oxidative compound decompostion after irradiation with visible light under oxygen-saturated environment in presence of rose bengal photosensitizer using compound-1 by LC/MS method; assay type: physicochemical
[14] = Drug metabolism assessed as compound formation using compound-1 by LC-MS method; assay type: physicochemical
Summary of the method: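 10 mM DMSO stocks were gently shaken at 25 °C open to air and analysed on day 38 by LC-MS. The LC-MS used a C18 column (0.5 × 150 mm, 5 μm) at 15 μL/min with trifluoroacetic and formic acid modifiers, and an ion-trap MS in positive-ion mode. Decomposition products were scored as detected or not detected.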

[15] = Drug metabolism in DMSO solution assessed as compound formation incubated for 38 days exposed to laboratory air by LC/MS method; assay type: physicochemical; settings: 912 h
[16] = Drug level assessed as compound formation using compound-1 in DMSO incubated for 16 months by 1H and 13C NMR method; assay type: physicochemical; settings: 11688 h
[17] = Drug level assessed as compound formation using compound-1 in DMSO incubated for 16 months by IR method; assay type: physicochemical; settings: 11688 h
[18] = Drug level assessed as compound formation using compound-1 in DMSO incubated for 16 months by LC-MS method; assay type: physicochemical; settings: 11688 h
[19] = target: T1, DNA dC->dU-editing enzyme APOBEC-3G; assay: Inhibition of APOBEC3G (unknown origin) assessed as reduction enzyme efficiency at 200 uM using ssDNA oligomer 5'-6-FAM-AAA-TAT-TCC-CTA-ATA-GAT-AAT-GTG-A-TAMRA-3' by fluorescence-based deamination assay
Summary of the method: as §2

[20] = Drug metabolism assessed as formation of oxidative decomposition products by LC-MS method; assay type: physicochemical
[21] = target: T1, DNA dC->dU-editing enzyme APOBEC-3G; assay: Inhibition of APOBEC3G (unknown origin) using ssDNA oligomer 5'-6-FAM-AAA-TAT-TCC-CTA-ATA-GAT-AAT-GTG-A-TAMRA-3' by fluorescence-based deamination assay
Summary of the method: as §2

T1 sequence (Q9HC16 whole entry): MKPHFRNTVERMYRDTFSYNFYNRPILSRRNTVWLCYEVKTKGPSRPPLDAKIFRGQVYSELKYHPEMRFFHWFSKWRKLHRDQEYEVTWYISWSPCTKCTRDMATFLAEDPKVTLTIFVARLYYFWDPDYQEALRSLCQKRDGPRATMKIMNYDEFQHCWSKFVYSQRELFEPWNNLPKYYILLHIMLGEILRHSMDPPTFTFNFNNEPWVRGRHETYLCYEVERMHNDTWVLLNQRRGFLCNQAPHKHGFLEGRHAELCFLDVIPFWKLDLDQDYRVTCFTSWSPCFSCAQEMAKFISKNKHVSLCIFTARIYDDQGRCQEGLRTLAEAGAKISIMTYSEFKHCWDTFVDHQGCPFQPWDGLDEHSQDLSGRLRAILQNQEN
Chain of DNA dC->dU-editing enzyme APOBEC-3A (P31941 whole entry): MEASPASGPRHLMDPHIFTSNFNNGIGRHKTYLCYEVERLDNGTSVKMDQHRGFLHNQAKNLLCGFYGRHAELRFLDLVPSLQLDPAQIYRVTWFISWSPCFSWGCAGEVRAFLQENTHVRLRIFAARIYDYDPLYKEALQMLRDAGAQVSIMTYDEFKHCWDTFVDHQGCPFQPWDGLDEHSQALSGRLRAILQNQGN

SMILES: Cc1ccc(-c2cc(C(=O)NC(C)C3CCCO3)c3ccccc3n2)o1 (configuration not stated)
remaining at 912 h, 10000 µM [1]: 55%

SMILES: CC1(O)C=CC(OO)(c2cc(C(=O)Nc3nnc(-c4ccncc4)s3)c3ccccc3n2)O1 (configuration not stated)
inhibition [12]: inactive | Drug metabolism [13]: metabolite_detected | Drug metabolism [14]: metabolite_detected

SMILES: O=C(O)c1cc(-c2ccco2)cc2ccccc12
remaining at 912 h, 10000 µM [1]: 89%

SMILES: Cc1ccc(-c2cc(C(=O)O)c3ccccc3n2)o1
remaining at 912 h, 10000 µM [1]: 83%

SMILES: Cc1ccc(-c2cc(C(=O)O)c3ccccc3c2)o1
remaining at 912 h, 10000 µM [1]: 82%

SMILES: COc1ccc(CCNC(=O)c2cc(-c3ccc(C)o3)nc3ccccc23)cc1
remaining at 912 h, 10000 µM [1]: 84%

SMILES: CC1(OO)C=CC(O)(c2cc(C(=O)Nc3nnc(-c4ccncc4)s3)c3ccccc3n2)O1 (configuration not stated)
inhibition [12]: inactive | Drug metabolism [13]: metabolite_detected | Drug metabolism [14]: metabolite_detected

SMILES: Cc1ccc(-c2cc(C(=O)NC3CCCCC3)c3ccccc3n2)o1
remaining at 912 h, 10000 µM [1]: 54%

SMILES: O=C(O)c1ccnc(-c2ccco2)c1
remaining at 912 h, 10000 µM [1]: 92%

SMILES: Cc1ccc(-c2cc(C(=O)N3CCN(S(C)(=O)=O)CC3)c3ccccc3n2)o1
remaining at 912 h, 10000 µM [1]: 26%

SMILES: Cc1ccc(-c2cc(C(=O)O)ccn2)o1
remaining at 912 h, 10000 µM [1]: 85%

SMILES: Cc1ccc(-c2ccc3ccccc3n2)o1
remaining at 912 h, 10000 µM [1]: 102%

SMILES: O=C(NNC(=O)c1cc(-c2ccco2)nc2ccccc12)NC1CCCCC1
remaining at 912 h, 10000 µM [1]: 64%

SMILES: O=C(O)c1cc(-c2ccco2)nc2ccccc12
remaining at 912 h, 10000 µM [1]: 69%

SMILES: c1coc(-c2ccc3ccccc3n2)c1
remaining at 912 h, 10000 µM [1]: 117%

SMILES: Nc1nnc(-c2ccncc2)s1
inhibition [12]: inactive

Further lines, with some results ahead:

remaining at 912 h, 10000 µM [1]: 34%
SMILES: Cc1ccc(-c2cc(C(=O)Nc3nnc(-c4ccncc4)s3)ccn2)o1

remaining at 912 h, 10000 µM [1]: 6% | Activity [2]: 82% | inhibition [4]: inactive | pIC50 [5]: 4.97 and 4.30 | pIC50 [7]: 5.55 and 5.01 | inhibition [8]: tde | Activity [9]: 29% | Activity [10]: 55% | Activity [11]: 29%
SMILES: Cc1ccc(-c2cc(C(=O)Nc3nnc(-c4ccncc4)s3)c3ccccc3n2)o1
viability at 120 h, 50 µM [3]: > 85% | Drug metabolism [6]: metabolite_detected

remaining at 912 h, 10000 µM [1]: 101%
SMILES: O=C(Nc1nnc(-c2ccncc2)s1)c1cc(-c2ccco2)nc2ccccc12

remaining at 912 h, 10000 µM [1]: 0%
SMILES: O=C(Nc1nnc(-c2ccncc2)s1)c1cc(-c2ccco2)cc2ccccc12

Activity [12]: 43% | Drug metabolism [14]: metabolite_detected | Drug metabolism [15]: metabolite_detected
SMILES: O=C(O)c1cc(C(=O)Nc2nnc(-c3ccncc3)s2)c2ccccc2n1
Drug metabolism [13]: metabolite_detected

Drug metabolism [15]: metabolite_detected
SMILES: O=CCC(=O)c1cc(C(=O)Nc2nnc(-c3ccncc3)s2)c2ccccc2n1

Activity [12]: 83% | Drug metabolism [16]: metabolite_detected | Drug metabolism [17]: metabolite_detected | Drug metabolism [18]: metabolite_detected | inhibition [19]: 50% | Drug metabolism [15]: metabolite_detected | Drug metabolism [20]: metabolite_detected
SMILES: O=C(Nc1nnc(-c2ccncc2)s1)c1cc(=O)[nH]c2ccccc12
Drug metabolism [13]: metabolite_detected

pIC50 [21]: 4.70 | Drug metabolism [14]: metabolite_detected | Drug metabolism [15]: metabolite_detected
SMILES: CC(=O)/C=C\C(=O)c1cc(C(=O)Nc2nnc(-c3ccncc3)s2)c2ccccc2n1
Drug metabolism [13]: metabolite_detected

Drug metabolism [15]: metabolite_detected
SMILES: O=C(O)/C=C\C(=O)c1cc(C(=O)Nc2nnc(-c3ccncc3)s2)c2ccccc2n1

remaining at 912 h, 10000 µM [1]: 56%
SMILES: Cc1ccc(-c2cc(C(=O)NCc3ccc4c(c3)OCO4)c3ccccc3n2)o1

remaining at 912 h, 10000 µM [1]: 25%
SMILES: Cc1ccc(-c2cc(C(=O)Nc3nnc(-c4ccncc4)s3)c3ccccc3c2)o1

remaining at 912 h, 10000 µM [1]: 90%
SMILES: O=C(Nc1nnc(-c2ccncc2)s1)c1ccnc(-c2ccco2)c1

remaining at 912 h, 10000 µM [1]: 19%
SMILES: COC(=O)c1cc(NC(=O)c2cc(-c3ccc(C)o3)nc3ccccc23)cc(C(=O)OC)c1

remaining at 912 h, 10000 µM [1]: 73%
SMILES: Cc1cccc(NC(=O)c2cc(-c3ccc(C)o3)nc3ccccc23)n1
